Results: ChEMBL document CHEMBL5653622 (Oncotarget, 2016)
Active and inactive are the calls of the source. The rule behind the calls is not given here.

Key:
Mus musculus [1] = experiment: Effect on CHK1 in CRTac:Ncr-Fox1 athymic mouse xenografted with human Calu-6 cells assessed as phosphorylation of CHK1 at S345 at 100 mg/kg, iv in presence of carboplatin by Western blotting analysis; format: functional, organism-based
How it was run: (§1)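 Female CRTac:Ncr-Fox1(nu) athymic mice carried s.c. Calu6 xenografts. Tumors were taken 6h after the last inhibitor dose, lysed in CHAPS buffer, and immunoblotted with GAPDH as loading control.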

HT-29 [2] = experiment: Antitumor activity against human HT-29 cells xenografted in CRTac:Ncr-Fox1 mouse assessed as tumor growth delay at 100 mg/kg, iv (reference value: 8.4 +/- 1.6 days); format: functional
HT-29 [3] = experiment: Induction of cell cycle arrest in human HT-29 cells assessed as phosphorylation of CDK1 on pY15 at 200 nM by Western blotting analysis; format: functional, cell-based
How it was run: (§2)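 HT29 colon cells treated with gemcitabine with or without inhibitor. Protein expression was read by western blotting with 50μg protein per lane.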

Mus musculus [4] = experiment: In vivo inhibition of CHK1 in CRTac:Ncr-Fox1 mouse xenografted with human HT-29 cells assessed as increased phosphorylation of CHK1 on S296 at 100 mg/kg, iv administered for 24 hrs by Western blotting analysis; format: functional, organism-based
How it was run: (§3)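 HT29 s.c. xenografts in female athymic nude mice. Single gemcitabine dose 100mg/kg i.v. on day 0, then one inhibitor dose 50 or 100mg/kg p.o. (DPTW vehicle) 24h later. Tumors taken 24h after the last dose, western blotted, and signals quantified by normalizing to GAPDH.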

Calu-6 = experiment: Antitumor activity against human Calu-6 cells xenografted in CRTac:Ncr-Fox1 mouse assessed as tumor growth delay time at 100 mg/kg, iv in presence of carboplatin (reference value: 6.4 +/- 2.5 days); format: functional
HT-29 [5] = experiment: Antitumor activity against human HT-29 cells xenografted in CRTac:Ncr-Fox1 mouse assessed as tumor growth delay at 100 mg/kg, iv (reference value: […] +/- 5.2 days); format: functional
Mus musculus [6] = experiment: Effect on CHK1 in CRTac:Ncr-Fox1 athymic mouse xenografted with human Calu-6 cells assessed as phosphorylation of CHK1 at S296 at 100 mg/kg, iv in presence of carboplatin by Western blotting analysis; format: functional, organism-based; how it was run: as §1
[7] = Toxicity in CRTac:Ncr-Fox1 mouse xenografted with human SW620 cells assessed as body weight at 100 mg/kg, iv administered for 9 days relative to control; format: organism-based, SW-620; settings: in vivo, 216 h, time 9 day
Mus musculus [8] = experiment: Effect on CHK1 in CRTac:Ncr-Fox1 athymic mouse xenografted with human Calu-6 cells assessed as phosphorylation of CHK1 at S317 at 100 mg/kg, iv in presence of carboplatin by Western blotting analysis; format: functional, organism-based; how it was run: as §1
Mus musculus [9] = experiment: In vivo inhibition of CHK1 in CRTac:Ncr-Fox1 mouse xenografted with human HT-29 cells assessed as increased phosphorylation of CHK1 on S317 at 100 mg/kg, iv administered for 24 hrs by Western blotting analysis; format: functional, organism-based; how it was run: as §3
Mus musculus [10] = experiment: In vivo inhibition of CHK1 in CRTac:Ncr-Fox1 mouse xenografted with human HT-29 cells assessed as increased phosphorylation of CDK1 on Y15 at 100 mg/kg, iv administered for 24 hrs by Western blotting analysis; format: functional, organism-based; how it was run: as §3
HT-29 [11] = experiment: Cytotoxicity against human HT-29 cells assessed as phosphorylation of CHK1 on S345 at 200 nM by Western blotting analysis; format: functional, cell-based; how it was run: as §2
HT-29 [12] = experiment: Cytotoxicity against human HT-29 cells assessed as phosphorylation of CHK1 on S317 at 200 nM by Western blotting analysis; format: functional, cell-based; how it was run: as §2
HT-29 [13] = experiment: Antitumor activity against human HT-29 cells xenografted in CRTac:Ncr-Fox1 mouse assessed as tumor growth delay at 100 mg/kg, iv (reference value: 7.2 +/- 1.8 days); format: functional
HT-29 [14] = experiment: Cytotoxicity against human HT-29 cells assessed as phosphorylation of CHK1 on S280 at 200 nM by Western blotting analysis; format: functional, cell-based; how it was run: as §2
[15] = Toxicity in CRTac:Ncr-Fox1 mouse xenografted with human HT-29 cells assessed as body weight at 200 mg/kg, iv administered for 16 days relative to control; format: organism-based; settings: in vivo, 384 h, time 16 day
HT-29 [16] = experiment: Cytotoxicity against human HT-29 cells assessed as phosphorylation of CHK1 on S296 at 200 nM by Western blotting analysis; format: functional, cell-based; how it was run: as §2

Nc1ccn([C@@H]2O[C@H](CO)[C@@H](O)C2(F)F)c(=O)n1 [GEMCITABINE]
Activity (Mus musculus [1]): Active | Time (HT-29 [2]): 2.6 days | Activity (HT-29 [3]): Active | Activity (Mus musculus [4]): Active | Time (Calu-6): 0.7 days | Time (HT-29 [5]): 0.3 days | Activity (Mus musculus [6]): Active | residual activity [7]: 95.7% | Activity (Mus musculus [8]): Active | Activity (Mus musculus [9]): Active | Activity (Mus musculus [10]): Active | Activity (HT-29 [11]): Active | Activity (HT-29 [12]): Active | Time (HT-29 [13]): 2.9 days | Activity (HT-29 [14]): Active | residual activity [15]: 94.2% | Activity (HT-29 [16]): Active
